Assay results from ChEMBL document CHEMBL3745686 (Eur J Med Chem, 2016).
Calls of active or inactive are those of the source. The calls are words filed in the database; no cut-off is given here.

Tests used:
P2Y purinoceptor 12 [1] = target: T1, P2Y purinoceptor 12 (Homo sapiens, UniProt Q9H244); experiment: Agonist activity at human platelet P2Y12 receptor assessed as decrease in intra-platelet phosphorylated VASP by flow cytometric analysis
Platelet [2] = experiment: Anti-aggregatory activity in human platelet rich plasma assessed as inhibition of ADP-induced platelet shape change; format: functional, cell-free
Platelet [3] = experiment: Ratio of IC50 for inhibition of 20 uM ADP-induced human platelet aggregation for inhibition of 20 uM ADP-induced human platelet aggregation preincubated for 15 mins; format: functional
[4] = target: T2, P2X purinoceptor 1 (Homo sapiens) (UniProt P51575); experiment: Agonist activity at human platelet P2X1 receptor assessed as increase in cytosolic calcium level at 1 uM by […] staining based flow cytometric analysis relative to beta,gamma-CH2-ATP
T2 sequence (whole entry): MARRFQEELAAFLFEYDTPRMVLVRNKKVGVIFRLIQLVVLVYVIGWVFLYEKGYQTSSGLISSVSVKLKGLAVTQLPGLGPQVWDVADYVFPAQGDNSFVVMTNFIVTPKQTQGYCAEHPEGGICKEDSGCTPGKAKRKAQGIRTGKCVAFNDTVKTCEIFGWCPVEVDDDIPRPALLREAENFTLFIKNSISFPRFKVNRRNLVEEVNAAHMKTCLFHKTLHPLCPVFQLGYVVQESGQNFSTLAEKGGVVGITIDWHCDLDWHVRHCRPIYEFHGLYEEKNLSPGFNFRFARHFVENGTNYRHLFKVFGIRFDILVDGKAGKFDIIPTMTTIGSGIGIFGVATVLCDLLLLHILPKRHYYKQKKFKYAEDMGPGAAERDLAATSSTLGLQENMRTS
Outline: (§1)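 Stimulus was extracellular Ca2+ uptake on 1 μM test compound (P2X1, scaled to 20 μM β,γ-CH2-ATP as 100%, selective P2Y1 inhibitor control), or 3 μM ADP (P2Y1 antagonism; omitted for agonism).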

P2Y purinoceptor 1 [5] = target: T3, P2Y purinoceptor 1 (Homo sapiens, UniProt P47900); experiment: Antagonist activity at human platelet P2Y1 receptor assessed as inhibition of ADP-induced increase in cytosolic calcium level by FLUO-4 staining based flow cytometric analysis; format: functional
Outline: as §1

[6] = Anti-aggregatory activity in human platelet rich plasma assessed as inhibition of 20 uM ADP-induced platelet aggregation preincubated for 15 mins by optical aggregometric analysis; format: functional, cell-free
P2Y purinoceptor 12 [7] = target: T1, P2Y purinoceptor 12; experiment: Antagonist activity at human platelet P2Y12 receptor assessed as inhibition of ADP-mediated decrease in intra-platelet phosphorylated VASP by flow cytometric analysis
[8] = Anti-aggregatory activity in human platelet rich plasma assessed as inhibition of 20 uM ADP-induced platelet aggregation by optical aggregometric analysis; format: functional, cell-free
P2Y purinoceptor 1 [9] = target: T3, P2Y purinoceptor 1; experiment: Agonist activity at human platelet P2Y1 receptor assessed as increase in cytosolic calcium level by FLUO-4 staining based flow cytometric analysis; format: functional
Outline: as §1

[10] = Anti-aggregatory activity in human platelet rich plasma assessed as inhibition of ADP-induced platelet aggregation by optical aggregometry; format: functional, cell-free
Plasma [11] = experiment: Half life in human plasma at 50 uM measured at 1 to 4 hrs; format: ADME, cell-free
Plasma [12] = experiment: Metabolic stability in rat plasma assessed as first order elimination rate constant at 50 uM measured at 1 to 4 hrs; format: ADME, cell-free
Plasma [13] = experiment: Half life in rat plasma at 50 uM measured at 1 to 4 hrs; format: ADME, cell-free
Plasma [14] = experiment: Metabolic stability in human plasma assessed as first order elimination rate constant at 50 uM measured at 1 to 4 hrs; format: ADME, cell-free
Plasma [15] = experiment: Drug level in rat plasma treated with P'1,P'4-di-(2 methylthio-5'-adenosine) P'1,P'4-dithio-P'2,P'3-chloromethylenetetraphosphate, sodium salt at 50 uM after 77 hrs by HPLC analysis; format: ADME, cell-free
Outline: (§2)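 Frozen pooled heparinised rat or human plasma, thawed and warmed 5 min at 37 °C, spiked to 50 μM final compound (from 10 mM saline stock), held at 37 °C up to 77 h; heat-denatured plasma as chemical control; aliquots quenched with MeCN, ultrafiltered, dried, redissolved in pH 8.5 phosphate/EDTA; isocratic RP-HPLC, 273 nm; metabolites confirmed by reference compounds and LCMS; peak areas internally normalised.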

Plasma [16] = experiment: Drug level in human plasma treated with P'1,P'4-di-(2 methylthio-5'-adenosine) P'1,P'4-dithio-P'2,P'3-chloromethylenetetraphosphate, sodium salt at 50 uM after 77 hrs by HPLC analysis; format: ADME, cell-free
Outline: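 Pooled heparinized human plasma, prewarmed 5 min at 37 °C, was spiked to 50 μM final from a saline stock and incubated at 37 °C. Aliquots were MeCN-precipitated, ultrafiltered (10K), dried, reconstituted in phosphate/EDTA pH 8.5, and run on C18 HPLC (isocratic 20% methanol, 50 mM phosphate pH 8.4, 10 mM EDTA, UV 273 nm). Diastereomer peak areas were internally normalized, with heat-denatured plasma and blank controls.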

[17] = Half life in rat plasma; format: ADME, cell-free
[18] = Half life in human plasma at 0.7 uM; format: ADME, cell-free
Plasma [19] = experiment: Drug metabolism in human plasma assessed as MeSAdo formation at 50 uM after 77 hrs by HPLC analysis; format: ADME, cell-free
Outline: as §2

Plasma [20] = experiment: Drugmetabolism in human plasma assessed as MeSAMP(S) formation at 50 uM after 77 hrs by HPLC analysis; format: ADME, cell-free
Outline: as §2

Plasma [21] = experiment: Drug metabolism in rat plasma assessed as MeSAMP(S) formation at 50 uM after 77 hrs by HPLC analysis; format: ADME, cell-free
Outline: as §2

[22] = Chemical stability in heat denaturated plasma (unknown origin); format: ADME, cell-free
Outline: as §2

Platelet [23] = experiment: Anti-aggregatory activity in ADP-induced human platelet rich plasma assessed as platelet surface activated GP2b-3a expression at 10 nM preincubated for 30 mins followed by 100 fold dilution by fluorescence assay; format: functional
Outline: (§3)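 Human PRP from aspirin/NSAID-free donors in 3.2% citrate; platelets pre-incubated 30 min with 10 nM compound, then diluted 100-fold in platelet-poor plasma with or without 10 nM compound, stimulated with ADP; surface activated GPIIb-IIIa and P-selectin read as mean fluorescence intensity; means ± SEM of 3 experiments.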

[24] = Anti-aggregatory activity in human platelet rich plasma assessed as inhibition of 20 uM ADP-induced platelet surface activated GP2b-3a expression by fluorescence assay; format: functional, cell-free
Plasma [25] = experiment: Metabolic stability in fresh rat plasma assessed as compound degradation at 50 uM after 24 hrs by HPLC analysis; format: ADME, cell-free
[26] = Anti-aggregatory activity in human platelet rich plasma assessed as inhibition of 20 uM ADP-induced P-selectin expression by fluorescence assay; format: functional, cell-free
Platelet [27] = experiment: Anti-aggregatory activity in ADP-induced human platelet rich plasma assessed as P-selectin expression at 10 nM preincubated for 30 mins followed by 100 fold dilution by fluorescence assay; format: functional
Outline: as §3

Plasma [28] = experiment: Drug metabolism in rat plasma assessed as MeSAdo formation at 50 uM after 77 hrs by HPLC analysis; format: ADME, cell-free
Outline: as §2

Platelet [29] = experiment: Anti-aggregatory activity in human platelet rich plasma assessed as inhibition of ADP-induced primary and secondary platelet aggregation preincubated for 15 mins followed by ADP addition and 10 secs shaking measured every 27 secs with 10 secs shaking by 96-well microplate method; format: functional, cell-free
Outline: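 PRP incubated with compound 15 min at 37 °C, aggregation started with 5 μM ADP and 10 s shaking; absorbance at 580 nm read every 27 s with 10 s shaking between reads; 100% set by platelet-poor plasma, 0% by PRP.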

Platelet [30] = experiment: Anti-aggregatory activity in human platelet rich plasma assessed as inhibition of 20 uM ADP-induced platelet aggregation at 25 nM preincubated for 15 mins followed by ADP addition measured every 11 secs for 6 mins by 96-well microplate method; format: functional, cell-free
[31] = target: P2Y purinoceptor 4 (Homo sapiens) (UniProt P51582); experiment: Effect on human P2Y4 receptor
Platelet [32] = experiment: Anti-aggregatory activity in human platelet rich plasma assessed as inhibition of 20 uM ADP-induced platelet aggregation at 100 nM preincubated for 15 mins followed by ADP addition measured every 11 secs for 6 mins by 96-well microplate method; format: functional, cell-free
[33] = target: P2Y purinoceptor 2 (Homo sapiens) (UniProt P41231); experiment: Effect on human P2Y2 receptor
[34] = target: P2Y purinoceptor 6 (Homo sapiens) (UniProt Q15077); experiment: Effect on human P2Y6 receptor
Sequence of P2Y purinoceptor 6 (Homo sapiens) (Q15077 whole entry): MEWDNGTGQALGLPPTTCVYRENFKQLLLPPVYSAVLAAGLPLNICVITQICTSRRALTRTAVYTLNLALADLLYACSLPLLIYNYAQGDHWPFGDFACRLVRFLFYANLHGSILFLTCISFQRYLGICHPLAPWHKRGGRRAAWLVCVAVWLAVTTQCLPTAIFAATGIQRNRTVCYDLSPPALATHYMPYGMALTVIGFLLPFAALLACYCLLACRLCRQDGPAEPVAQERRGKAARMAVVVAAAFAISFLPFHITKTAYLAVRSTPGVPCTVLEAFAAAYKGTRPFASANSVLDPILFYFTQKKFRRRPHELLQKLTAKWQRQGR

T3 sequence (P47900 whole entry): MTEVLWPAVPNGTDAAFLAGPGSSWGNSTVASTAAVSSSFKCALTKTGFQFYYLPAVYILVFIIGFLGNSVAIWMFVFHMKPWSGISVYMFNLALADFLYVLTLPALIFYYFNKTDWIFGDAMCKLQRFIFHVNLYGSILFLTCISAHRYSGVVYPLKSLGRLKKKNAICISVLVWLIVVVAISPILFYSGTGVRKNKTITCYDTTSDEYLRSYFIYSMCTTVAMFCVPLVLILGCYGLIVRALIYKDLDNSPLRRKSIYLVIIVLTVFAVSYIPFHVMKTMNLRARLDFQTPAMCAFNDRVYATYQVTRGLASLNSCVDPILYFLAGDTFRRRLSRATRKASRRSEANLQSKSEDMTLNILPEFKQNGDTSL
T1 sequence (Q9H244 whole entry): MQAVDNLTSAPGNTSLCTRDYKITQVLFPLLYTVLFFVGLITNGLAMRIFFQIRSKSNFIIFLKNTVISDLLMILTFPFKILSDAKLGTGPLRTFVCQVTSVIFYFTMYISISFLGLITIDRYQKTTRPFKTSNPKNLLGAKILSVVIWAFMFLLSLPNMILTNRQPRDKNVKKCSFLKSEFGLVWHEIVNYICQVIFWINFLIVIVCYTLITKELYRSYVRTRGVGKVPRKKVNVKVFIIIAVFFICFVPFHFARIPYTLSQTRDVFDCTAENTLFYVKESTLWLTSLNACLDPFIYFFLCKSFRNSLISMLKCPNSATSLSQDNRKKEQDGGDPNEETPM
Sequence of P2Y purinoceptor 4 (Homo sapiens) (P51582 whole entry): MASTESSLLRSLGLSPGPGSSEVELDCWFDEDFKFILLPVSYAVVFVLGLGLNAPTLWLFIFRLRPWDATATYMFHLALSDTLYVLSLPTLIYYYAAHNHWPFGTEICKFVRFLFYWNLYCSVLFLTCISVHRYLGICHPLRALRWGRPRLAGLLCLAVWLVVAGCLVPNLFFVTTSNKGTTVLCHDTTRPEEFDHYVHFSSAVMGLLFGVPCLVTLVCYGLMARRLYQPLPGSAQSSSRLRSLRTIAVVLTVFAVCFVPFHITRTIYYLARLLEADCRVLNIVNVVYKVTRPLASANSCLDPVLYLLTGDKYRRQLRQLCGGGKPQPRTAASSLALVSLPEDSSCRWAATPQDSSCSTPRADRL
Sequence of P2Y purinoceptor 2 (Homo sapiens) (P41231 whole entry): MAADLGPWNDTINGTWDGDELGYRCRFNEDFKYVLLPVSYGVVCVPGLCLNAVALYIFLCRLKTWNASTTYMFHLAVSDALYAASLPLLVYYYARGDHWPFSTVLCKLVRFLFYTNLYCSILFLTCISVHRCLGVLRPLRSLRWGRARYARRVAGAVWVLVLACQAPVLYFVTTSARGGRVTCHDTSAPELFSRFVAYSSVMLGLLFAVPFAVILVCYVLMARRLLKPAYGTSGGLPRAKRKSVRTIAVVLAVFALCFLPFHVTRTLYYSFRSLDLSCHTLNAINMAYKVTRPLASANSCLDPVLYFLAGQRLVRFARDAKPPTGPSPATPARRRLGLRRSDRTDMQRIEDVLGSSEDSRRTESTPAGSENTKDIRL

Row | SMILES | Activity (P2Y purinoceptor 12 [1]) | inhibition (Platelet [2]) | Activity [4] [%] | IC50 (P2Y purinoceptor 1 [5]) [nM] | IC50 [6] [nM] | IC50 (P2Y purinoceptor 12 [7]) [nM] | IC50 [8] [nM] | Activity (P2Y purinoceptor 1 [9]) | t1/2 (Plasma [11]) [h] | Kel (Plasma [12]) [h⁻¹] | t1/2 (Plasma [13]) [h] | Kel (Plasma [14]) [h⁻¹] | further results
1 | CCSc1nc(N)c2ncn([C@@H]3O[C@H](COP(=O)([S-])OP(=O)([O-])C(Cl)P(=O)([O-])OP(=O)([S-])OC[C@H]4O[C@@H](n5cnc6c(N)nc(SCC)nc65)[C@H](O)[C@@H]4O)[C@@H](O)[C@H]3O)c2n1.[Na+].[Na+].[Na+].[Na+] (mixture of isomers) | inactive | Active | 23.8 | 9600 | 54.3 | 140 | 3320 | inactive |  |  |  |  | Ratio IC50 (Platelet [3]): 50
2 | CSc1nc(N)c2ncn([C@@H]3O[C@H](COP(=O)([S-])OP(=O)([O-])C(Cl)P(=O)([O-])OP(=O)([S-])OC[C@H]4O[C@@H](n5cnc6c(N)nc(SC)nc65)[C@H](O)[C@@H]4O)[C@@H](O)[C@H]3O)c2n1.[Na+].[Na+].[Na+].[Na+] (single isomer, unassigned; diastereomer 2) |  |  |  |  |  |  |  |  | 40.6 | 0.137 | 5.06 | 0.0171 | IC50 [10]: 83 nM
3 | CSc1nc(N)c2ncn([C@@H]3O[C@H](CO)[C@@H](O)[C@H]3O)c2n1 |  |  |  |  |  |  |  |  |  |  |  |  | Drug metabolism (Plasma [15]): metabolite_detected; Drug metabolism (Plasma [16]): metabolite_detected
4 | CSc1nc(N)c2ncn([C@@H]3O[C@H](COP(=O)([S-])OP(=O)([O-])C(Cl)P(=O)([O-])OP(=O)([S-])OC[C@H]4O[C@@H](n5cnc6c(N)nc(SC)nc65)[C@H](O)[C@@H]4O)[C@@H](O)[C@H]3O)c2n1.[Na+].[Na+].[Na+].[Na+] (single isomer, unassigned; diastereomer 4) |  |  |  |  |  |  |  |  | 16.4 | 0.508 | 1.37 | 0.0424 | IC50 [10]: 110 nM
5 | Nc1nc(Br)nc2c1ncn2[C@@H]1O[C@H](COP(=O)(S)OP(=O)(O)C(Cl)P(=O)(O)OP(=O)(S)OC[C@H]2O[C@@H](n3cnc4c(N)nc(Br)nc43)[C@H](O)[C@@H]2O)[C@@H](O)[C@H]1O (mixture of isomers) | inactive | Active | 1.8 | 2240 | 4520 | 340 | 6220 | inactive |  |  |  |  | 
6 | Nc1ncnc2c1ncn2[C@@H]1O[C@H](COP(=O)(O)OP(=O)(O)OP(=O)(O)OP(=O)(O)OC[C@H]2O[C@@H](n3cnc4c(N)ncnc43)[C@H](O)[C@@H]2O)[C@@H](O)[C@H]1O [DIADENOSINE TETRAPHOSPHATE] |  |  | 198 |  |  |  |  |  |  |  |  |  | half-life [17]: 2.99 min; half-life at 0.7 µM [18]: 2 min
7 | CSc1nc(N)c2ncn([C@@H]3O[C@H](COP(=O)([S-])OP(=O)([O-])C(Cl)P(=O)([O-])OP(=O)([S-])OC[C@H]4O[C@@H](n5cnc6c(N)nc(SC)nc65)[C@H](O)[C@@H]4O)[C@@H](O)[C@H]3O)c2n1.[Na+].[Na+].[Na+].[Na+] (mixture of isomers) |  |  |  | 2150 | 63.6 | 220 | 2560 |  | 31.3 | 0.147 | 4.73 | 0.0221 | Drug metabolism (Plasma [19]): metabolite_detected; Stability (Plasma [20]): Stable; Drug metabolism (Plasma [21]): metabolite_detected; Stability [22]: Stable; Ratio IC50 (Platelet [3]): 50; Activity (Platelet [23]): 80%; IC50 [24]: 1.1 nM; Stability (Plasma [25]): Stable; IC50 [26]: 0.6 nM; Activity (Platelet [27]): 80%; Drug metabolism (Plasma [28]): metabolite_detected
8 | CSc1nc(N)c2ncn([C@@H]3O[C@H](COP(=O)(S)OP(=O)(O)C(Cl)P(=O)(O)OP(=O)(S)OC[C@H]4O[C@@H](n5cnc6c(N)nc(SC)nc65)[C@H](O)[C@@H]4O)[C@@H](O)[C@H]3O)c2n1 (mixture of isomers) | inactive | Active | 0.24 |  |  |  |  | inactive |  |  |  |  | inhibition (Platelet [29]): Dose-dependent effect; inhibition (Platelet [30]): Active; Activity [31]: inactive; inhibition (Platelet [32]): Active; Activity [33]: inactive; Activity [34]: inactive
9 | CSc1nc(N)c2ncn([C@@H]3O[C@H](COP(O)(O)=S)[C@@H](O)[C@H]3O)c2n1 |  |  |  |  |  |  |  |  |  |  |  |  | Drug metabolism (Plasma [15]): metabolite_detected
